Results as given in PubChem BioAssay AID1027 (Sanford-Burnham Center for Chemical Genomics, 2008).
Fewer than 10 of roughly 200,000 compounds were called active.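 The calls were made as follows: active = luciferase activation factor, scaled between plate controls, of at least 2 with compound at 10 µM; inactive = the rest.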 These entries were drawn from the full list.

Each compound was assayed against Luciferin 4-monooxygenase (Photinus pyralis) (UniProt P08659) (assay: FLuc activators, initial screening, artefact control for FLuc-dependent activation tests, biochemical, ATPlite luminescence (AID 1027)). Settings: ATPlite luciferase biochemical, 10 min, at 10 µM, active compounds read high, 0 = ATP-free wells, 1 = DMSO control.
Luciferin 4-monooxygenase (Photinus pyralis), sequence (P08659 whole entry, looked up): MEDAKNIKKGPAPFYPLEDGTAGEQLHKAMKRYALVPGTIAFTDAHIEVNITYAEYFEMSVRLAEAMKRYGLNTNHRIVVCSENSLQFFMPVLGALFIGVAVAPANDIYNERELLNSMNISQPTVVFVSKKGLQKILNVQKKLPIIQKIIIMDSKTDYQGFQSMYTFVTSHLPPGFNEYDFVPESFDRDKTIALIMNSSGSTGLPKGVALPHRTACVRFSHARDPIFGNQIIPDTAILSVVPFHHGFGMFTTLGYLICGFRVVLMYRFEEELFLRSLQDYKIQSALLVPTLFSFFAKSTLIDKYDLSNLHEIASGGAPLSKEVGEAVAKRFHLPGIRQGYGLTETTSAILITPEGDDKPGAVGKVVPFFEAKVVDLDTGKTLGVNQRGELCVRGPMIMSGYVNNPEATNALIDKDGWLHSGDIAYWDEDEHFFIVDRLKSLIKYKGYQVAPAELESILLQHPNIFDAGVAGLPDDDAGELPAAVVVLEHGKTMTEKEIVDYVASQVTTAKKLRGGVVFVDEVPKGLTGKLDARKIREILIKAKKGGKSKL
Method in brief: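 Material: luciferase plus luciferin reagent, cell-free. Medium: PBS buffer for ATP. Also added: ATP substrate, dispensed from a 10.24 µM working solution in PBS. Doses: test compounds dosed from 2 mM stocks in 100% DMSO. Incubation: 10 min post-reagent at room temperature. Technique: light output (luminescence). Read-out basis: luminescence gain marking luciferase activators.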

Activation factor, inactive:
O=C(O)CC(Cc1ccccc1)C(=O)Nc1ccc([N+](=O)[O-])cc1 (centres undefined) 1.1, CCC1CCCCN1C(=S)Nc1ccc(C(C)=O)cc1 (centres undefined) 1, Cc1ccc(C)c(NC2=NCC(=O)N2c2ccc3c(c2)OCCO3)c1 1.1, COc1ccc(C(=O)Nc2ccc3nc(N4CCCCC4)cc(C)c3c2)cc1OC 1.1, NC(=O)c1ccccc1N(Cc1ccccc1)S(=O)(=O)c1ccccc1 1, Cc1cccc(N2CCC(NCc3c(C(=O)N4CCCCC4)nc4c(C)cccn34)CC2)c1 1, COc1ccc(CCC(=O)OCC(=O)Nc2ccc(C)c(S(=O)(=O)N(C)C)c2)cc1 1, Cc1cccc(N2C(=O)SC(SC(=Nc3ccccc3)Nc3ccccc3)C2=O)c1 (centres undefined) 1, Cc1ccc(C(=O)N/C(=C\c2cccs2)C(=O)NCCc2ccccn2)cc1C 1, COc1cccc(CC2(CO)CCCN(CC3=Cc4cc(OC)ccc4OC3)C2)c1 (centres undefined) 1.1, Cc1ccc2[nH]c(C)c(CCNC(=O)NC3CCCCC3)c2c1 1, S=C(Nc1cccc(Br)c1)N1CCn2cccc2C1c1cccnc1 (centres undefined) 1.1, NS(=O)(=O)c1ccc(N2C(=O)C3C4CC(C(Br)C4Br)C3C2=O)cc1 (centres undefined) 1, CCc1ccc(C2N3CC4([N+](=O)[O-])CN2CC([N+](=O)[O-])(C3)C4(C)C)cc1 (centres undefined) 1.1, Cc1nnc(SC(C)C(=O)Nc2ccc(S(=O)(=O)NC3CCCCC3)cc2)s1 (centres undefined) 1.1, Cc1ccc(C(=O)NC(=S)NCCN2CCOCC2)cc1 1.1, CC(CO)N1CCS(=O)(=O)CC1 (centres undefined) 1.1, CC1CCCN(CCOCCOc2ccccc2-c2ccccc2)C1 (centres undefined) 1, Cc1noc(C)c1CCC(=O)O 1, CCC1CCCCN1C(=O)CSc1nc2c(c(=O)n(C)c(=O)n2C)n1C (centres undefined) 1, C=C(C)c1cccc(C(C)(C)NC(=O)NC2CCCC2)c1 1, COc1ccc(CCCc2nnc(SCc3nc4ccccc4c(=O)[nH]3)n2C)cc1 1.1, CCOC(=O)N1CCN(CCC(=O)Nc2cc(OC)ccc2OC)CC1 1, Cc1ccc2nc(-c3ccc(NC(=O)CN(C)S(=O)(=O)c4ccccc4)cc3)sc2c1 0.7, CC(C)(C)c1ccc(/C=C/C(=O)NC2CCS(=O)(=O)C2)cc1 (centres undefined) 0.9, O=C(COC(=O)c1ccccc1)Nc1cccc(S(=O)(=O)N2CCOCC2)c1 1.1, NS(=O)(=O)c1ccc(CNC(=O)c2ccc(Cl)cc2[N+](=O)[O-])cc1 1, CCn1cc(/C=C2/SC(=S)NC2=O)c(C)n1 0.8, COc1cccc(NC(=O)c2nn(-c3ccc(OC)cc3OC)c(=O)c3ccccc23)c1 1, COc1cc(SC#N)ccc1N=Cc1c(C)[nH]n(-c2ccc(C)cc2)c1=O 0.9, CCN=C1S/C(=C\c2cc(Br)ccc2OCC(=O)OCC)C(=O)N1CC 1, CCc1cccc2c(=O)c(C(=O)NCCCOC)c[nH]c12 1, CS(=O)(=O)N(CC(=O)N1CCCC1)Cc1ccccc1 1.1, O=C(NCCNc1ccc([N+](=O)[O-])cc1)c1cccc2c(Br)cccc12 1, Cc1ccc(SCCC(=O)NCc2ccccn2)cc1 1, Oc1ccc(Br)cc1C=Nc1ccc2[nH]ncc2c1 1, CN(CC(=O)Nc1ccc(S(=O)(=O)N2CCCC2)cc1)Cc1ccc(Cl)c(Cl)c1 1, CC(=O)n1c(C=Nc2ccccc2)c(O)c2ccccc21 0.4, CC1Cc2ccccc2N1C1=CC(=O)CC(C)(C)C1 (centres undefined) 1.1, Cc1c(NC(=O)CCC2CCCCC2)cc(C(=O)N2CCOCC2)cc1[N+](=O)[O-] 1.1, CCOCCCNCc1cc(Br)ccc1OCC 1, O=C(CSc1ccccn1)Nc1nc2c(ccc3ccccc32)s1 1.1, CCOc1ccc2nc(NC(=O)c3cc([N+](=O)[O-])ccc3N3CCOCC3)sc2c1 1, COc1ccc(-c2nc(CN3CCN(c4ncccn4)CC3)c(C)o2)cc1C 1, O=C(O)c1ccc2c(c1)C(=O)N(NC(=O)c1ccc(O)cc1)C2=O 1.1, COC(=O)c1ccc(/C=N/OCC(=O)Nc2cc(F)ccc2F)cc1 1, CC(NC(=S)Nc1ccc(S(N)(=O)=O)cc1)c1ccc2c(c1)OCO2 (centres undefined) 1.1, Cc1ccc(NC(=S)N2CCN(c3ncccn3)CC2)cc1C 1.1, Cc1ccc(C(=O)O)cc1N1C(=O)CCCC1=O 1, Cn1cc(CN2CCCC(CO)C2)c(-c2ccc(Oc3ccccc3)cc2)n1 (centres undefined) 1.1, COC(=O)c1ccc(CSc2nnc(N)s2)o1 1, COc1ccc(CN2CCCC(C(=O)c3ccc(Cl)cc3)C2)cc1Cn1cncn1 (centres undefined) 1, O=C(CC1Nc2ccccc2NC1=O)Nc1ccccc1NC(=O)CC1Nc2ccccc2NC1=O (centres undefined) 0.9, CCN(CC(=O)NCCc1ccccc1)S(=O)(=O)c1ccc(C)cc1 1.1, Cc1nc(N2CCCCC2)sc1C=O 1, C=CCn1c(SCC(=O)CC(=O)OCC)nc2cc(C(=O)N3CCC(C(N)=O)CC3)ccc2c1=O 1, COC(=O)c1c(NC(C)=O)sc(C(=O)Nc2ccccc2OC)c1C 1, COc1cc(/C=N\NC(=O)c2nonc2N)c(OC)cc1Br 1, CCOC(=O)C1CCN(C(=O)/C=C/c2cc(OC)c(OC)c(OC)c2)CC1 1, COc1ccc(S(=O)(=O)NC(C)C)cc1C(=O)NC1CCCCC1 1.1, COc1ccccc1C1SCCN1C(=O)c1ccc([N+](=O)[O-])cc1 (centres undefined) 1, CSc1nc(-c2ccccc2)nc(C(Cl)Cl)n1 1.1, Cc1nc(-c2ccccc2)sc1C(=O)/C=C/N(C)C 0.9, COc1ccc(/C=C/C2=CC(C)(C)NC(=S)N2)c(OC)c1 1
